Experimental data from ChEMBL document CHEMBL3259568 (Bioorg Med Chem, 2014).

How the values were obtained:
[1] = system: Mus musculus; assay: Acute toxicity in albino mouse assessed as effect on general behavioral profile at 2000 mg/kg, po measured for 3 hrs; format: organism-based; parameters: dose 2000 mg/kg, route oral; details: in vivo
Procedure, shortened: (§1)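 OECD guideline test. Albino mice of either sex, 20–25 g, six per group, fasted 24 h with water ad libitum. Compounds suspended in 0.5% aqueous sodium CMC and given orally in increasing doses of 10, 20, 100, 200, 1000 and 2000 mg/kg b.w. Animals watched continuously for 3 h for general behavioural, neurological and autonomic profiles, then every 30 min for 3 h, then up to 24 h or until death.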

[2] = system: Mus musculus; assay: Acute toxicity in albino mouse assessed as effect on neurological profile at 2000 mg/kg, po measured for 3 hrs; format: organism-based; parameters: dose 2000 mg/kg, route oral; details: in vivo; procedure, shortened: as §1
[3] = system: Mus musculus; assay: Acute toxicity in albino mouse assessed as effect on autonomic profile at 2000 mg/kg, po measured for 3 hrs; format: organism-based; parameters: dose 2000 mg/kg, route oral; details: in vivo; procedure, shortened: as §1
[4] = system: Mus musculus; assay: Acute toxicity in albino mouse assessed as mortality at 2000 mg/kg, po measured continuously for 3 hrs followed by every 30 mins for next 3 hrs up to 24 hrs; format: organism-based; parameters: dose 2000 mg/kg, route oral; details: in vivo; procedure, shortened: as §1
[5] = system: Rattus norvegicus; assay: Acute antiinflammatory activity in albino rat assessed as inhibition of carrageenan-induced paw edema at 10 mg/kg, po administered 1 hr followed by carrageenan challenge measured at 2 hrs by plethysmometric analysis relative to control; format: functional
Procedure, shortened: (§2)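 Male albino rats (170–220 g), fasted ≥12 h with water, six per group. Oral dosing in 0.5% sodium CMC (control 1 ml vehicle), then 1 h later subplantar 0.05 ml of 1% carrageenan into left hind footpad. […] Mean ± SEM, ANOVA/Dunnett.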

[6] = system: Rattus norvegicus; assay: Acute antiinflammatory activity in albino rat assessed as inhibition of carrageenan-induced paw edema at 10 mg/kg, po administered 1 hr followed by carrageenan challenge measured at 4 hrs by plethysmometric analysis relative to control; format: functional; procedure, shortened: as §2
[7] = system: Rattus norvegicus; assay: Acute antiinflammatory activity in albino rat assessed as inhibition of carrageenan-induced paw edema at 13.5 mg/kg, po administered 1 hr followed by carrageenan challenge measured at 2 hrs by plethysmometric analysis relative to control; format: functional; procedure, shortened: as §2
[8] = system: Rattus norvegicus; assay: Acute antiinflammatory activity in albino rat assessed as inhibition of carrageenan-induced paw edema at 13.5 mg/kg, po administered 1 hr followed by carrageenan challenge measured at 4 hrs by plethysmometric analysis relative to control; format: functional; procedure, shortened: as §2
[9] = system: Mus musculus; assay: Analgesic activity in albino mouse assessed as protection against glacial acetic acid-induced writhing at 19.5 mg/kg, po administered 0.5 hrs followed by glacial acetic acid challenge measured for 15 mins relative to control; format: functional
Procedure, shortened: (§3)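 Mice (20–25 g) pre-screened 24 h earlier with i.p. 10 ml/kg 0.6% glacial acetic acid; only responders used. Oral dosing as suspension in 0.5% sodium CMC 30 min before acetic acid challenge. Writhing episodes counted for 15 min; group means versus vehicle control; ANOVA with Dunnett test.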

[10] = system: Rattus norvegicus; assay: Ulcerogenic activity in albino rat stress model assessed as ulcer index at 10 mg/kg, po after 7 hrs; format: toxicity, organism-based; parameters: dose 10 mg/kg, route oral; details: in vivo
Procedure, shortened: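 Albino rats of either sex (170–250 g), six per group, starved 48 h with water, dosed orally 10 mg/kg in sodium CMC; killed 7 h later. Stomach opened along greater curvature and everted; lesions counted in five size classes (pinpoint to >4 mm) to give ulcer index, reported as min–max range.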

[11] = system: Mus musculus; assay: Analgesic activity in albino mouse assessed as protection against glacial acetic acid-induced writhing at 10 mg/kg, po administered 0.5 hrs followed by glacial acetic acid challenge measured for 15 mins relative to control; format: functional; procedure, shortened: as §3
[12] = system: Rattus norvegicus; assay: Antipyretic activity in albino rat assessed as yeast-induced pyrexia at 10 mg/kg, po measured at 1 hr by telethermometer (reference value: 38.26 degC); format: functional
Procedure, shortened: (§4)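 Male albino rats (170–230 g) given s.c. 2.5 ml 20% aqueous baker's yeast; rectal temperature by telethermometer before and at 18 h (taken as 0 h). Rats with 1–2 °C rise, six per group, dosed orally 30 min later (control 1 ml 0.5% sodium CMC). Temperature recorded hourly to 5 h; temperature index = sum of mean changes from 0 h.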

[13] = system: Rattus norvegicus; assay: Antipyretic activity in albino rat assessed as yeast-induced pyrexia at 10 mg/kg, po measured at 2 hrs by telethermometer (reference value: 38.20 degC); format: functional; procedure, shortened: as §4
[14] = system: Rattus norvegicus; assay: Antipyretic activity in albino rat assessed as yeast-induced pyrexia at 10 mg/kg, po measured at 3 hrs by telethermometer (reference value: 38.11 degC); format: functional; procedure, shortened: as §4
[15] = system: Rattus norvegicus; assay: Antipyretic activity in albino rat assessed as yeast-induced pyrexia at 10 mg/kg, po measured at 4 hrs by telethermometer (reference value: 38 degC); format: functional; procedure, shortened: as §4
[16] = system: Rattus norvegicus; assay: Antipyretic activity in albino rat assessed as yeast-induced pyrexia at 10 mg/kg, po measured at 5 hrs by telethermometer (reference value: 37.89 degC); format: functional; procedure, shortened: as §4
[17] = system: Rattus norvegicus; assay: Antipyretic activity in albino rat assessed as decrease in yeast-induced pyrexia by measuring temperature index at 10 mg/kg, po measured over 5 hrs by telethermometer (reference value: 1.04 degC); format: functional; procedure, shortened: as §4
[18] = molecular target: T1, Prostaglandin G/H synthase 1 (Ovis aries) (UniProt P05979); assay: Inhibition of ovine COX1 peroxidase activity assessed as reduction of PGG2 to PGH2 by measuring oxidized TMPD level at 10 ug/ml by colorimetric assay relative to control
T1 sequence (whole entry): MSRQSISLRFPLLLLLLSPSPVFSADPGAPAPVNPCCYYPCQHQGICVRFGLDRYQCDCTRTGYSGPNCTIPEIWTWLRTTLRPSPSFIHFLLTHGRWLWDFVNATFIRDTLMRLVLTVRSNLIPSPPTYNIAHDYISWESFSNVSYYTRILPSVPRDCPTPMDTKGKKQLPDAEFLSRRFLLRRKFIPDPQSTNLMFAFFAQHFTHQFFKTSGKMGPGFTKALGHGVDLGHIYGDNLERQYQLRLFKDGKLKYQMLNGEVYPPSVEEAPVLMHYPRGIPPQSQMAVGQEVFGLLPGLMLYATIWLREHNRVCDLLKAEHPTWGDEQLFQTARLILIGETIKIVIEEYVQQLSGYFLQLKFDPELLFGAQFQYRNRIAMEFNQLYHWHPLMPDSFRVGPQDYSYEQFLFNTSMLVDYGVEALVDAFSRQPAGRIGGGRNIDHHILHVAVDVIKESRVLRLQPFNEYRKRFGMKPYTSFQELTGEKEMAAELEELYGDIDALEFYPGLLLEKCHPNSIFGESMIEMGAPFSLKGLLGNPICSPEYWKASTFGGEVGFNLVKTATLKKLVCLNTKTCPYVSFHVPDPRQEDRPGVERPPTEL

[19] = molecular target: T2, Prostaglandin G/H synthase 1 (Ovis aries, UniProt P05979); assay: Inhibition of ovine COX1 peroxidase activity assessed as reduction of PGG2 to PGH2 by measuring oxidized TMPD level by colorimetric assay
T2 sequence (P05979 whole entry): T1 sequence (whole entry)

[20] = system: Rattus norvegicus; assay: Antipyretic activity in albino rat assessed as yeast-induced pyrexia at 135 mg/kg, po measured at 1 hr by telethermometer (reference value: 38.26 degC); format: functional; procedure, shortened: as §4
[21] = system: Rattus norvegicus; assay: Antipyretic activity in albino rat assessed as yeast-induced pyrexia at 135 mg/kg, po measured at 2 hrs by telethermometer (reference value: 38.20 degC); format: functional; procedure, shortened: as §4
[22] = system: Rattus norvegicus; assay: Antipyretic activity in albino rat assessed as yeast-induced pyrexia at 135 mg/kg, po measured at 3 hrs by telethermometer (reference value: 38.11 degC); format: functional; procedure, shortened: as §4
[23] = system: Rattus norvegicus; assay: Antipyretic activity in albino rat assessed as yeast-induced pyrexia at 135 mg/kg, po measured at 4 hrs by telethermometer (reference value: 38 degC); format: functional; procedure, shortened: as §4
[24] = system: Rattus norvegicus; assay: Antipyretic activity in albino rat assessed as yeast-induced pyrexia at 135 mg/kg, po measured at 5 hrs by telethermometer (reference value: 37.89 degC); format: functional; procedure, shortened: as §4
[25] = system: Rattus norvegicus; assay: Antipyretic activity in albino rat assessed as decrease in yeast-induced pyrexia by measuring temperature index at 135 mg/kg, po measured over 5 hrs by telethermometer (reference value: 1.04 degC); format: functional; procedure, shortened: as §4

SMILES: CN(Cn1nc(Cc2ccccc2Nc2c(Cl)cccc2Cl)oc1=S)c1ccccc1
- Activity [1]: Non-toxic
- Activity [2]: Non-toxic
- Activity [3]: Non-toxic
- Activity [4]: Non-toxic
- inhibition in vivo at 10 mg/kg [5]: 41.8%
- inhibition in vivo at 10 mg/kg [6]: 41%

SMILES: O=C(O)Cc1ccccc1Nc1c(Cl)cccc1Cl [DICLOFENAC]
- inhibition in vivo at 13.5 mg/kg [7]: 65.5%
- inhibition in vivo at 13.5 mg/kg [8]: 66.2%
- Activity [9]: 79.3%
- UI [10]: 5.5

SMILES: S=c1oc(Cc2ccccc2Nc2c(Cl)cccc2Cl)nn1CNC1CCCCC1
- Activity [1]: Non-toxic
- Activity [2]: Non-toxic
- Activity [3]: Non-toxic
- Activity [4]: Non-toxic
- inhibition in vivo at 10 mg/kg [5]: 65.9%
- inhibition in vivo at 10 mg/kg [6]: 67.5%
- Activity [11]: 77.6%
- T [12]: 37.98 °C
- T [13]: 37.69 °C
- T [14]: 37.03 °C
- T [15]: 37.79 °C
- T [16]: 36.78 °C
- T [17]: 4.38 °C
- UI [10]: 3.6
- inhibition [18]: 19.6%
- IC50 [19]: > 50 µM

SMILES: CC1CCN(Cn2nc(Cc3ccccc3Nc3c(Cl)cccc3Cl)oc2=S)CC1
- Activity [1]: Non-toxic
- Activity [2]: Non-toxic
- Activity [3]: Non-toxic
- Activity [4]: Non-toxic
- inhibition in vivo at 10 mg/kg [5]: 36.9%
- inhibition in vivo at 10 mg/kg [6]: 33.8%

SMILES: S=c1oc(Cc2ccccc2Nc2c(Cl)cccc2Cl)nn1CN1CCOCC1
- Activity [1]: Non-toxic
- Activity [2]: Non-toxic
- Activity [3]: Non-toxic
- Activity [4]: Non-toxic
- inhibition in vivo at 10 mg/kg [5]: 64.3%
- inhibition in vivo at 10 mg/kg [6]: 63.8%
- Activity [11]: 77%
- T [12]: 37.7 °C
- T [13]: 37.55 °C
- T [14]: 37.13 °C
- T [15]: 37.06 °C
- T [16]: 37.15 °C
- T [17]: 3.91 °C
- UI [10]: 2.6
- inhibition [18]: 34.1%
- IC50 [19]: > 50 µM

SMILES: CC(=O)Nc1ccc(O)cc1 [ACETAMINOPHEN]
- T [20]: 38.4 °C
- T [21]: 38 °C
- T [22]: 37.6 °C
- T [23]: 37.3 °C
- T [24]: 37 °C
- T [25]: 6.7 °C

SMILES: CC(=O)Oc1ccccc1C(=O)O [ASPIRIN]
- UI [10]: 4.7
